Results published in ChEMBL document CHEMBL1152300, “Ligand specificity of constitutive androstane receptor as probed by induced-fit docking and mutagenesis” (J Med Chem, 2008).
Each block holds one molecule with its values, some of them ahead of it.

Legend:
[1] = molecular target: Nuclear receptor subfamily 1 group I member 3 (Mus musculus, UniProt O35627, F171L); assay: Activation of mouse CAR F171L mutant expressed in HEK293 cells at 10 uM by mammalian one-hybrid assay; assay type: cell-based; settings: read-out: Activity
Chain of Nuclear receptor subfamily 1 group I member 3 (Mus musculus, UniProt O35627, F171L) (O35627 whole entry F171L, the tested form may be a part): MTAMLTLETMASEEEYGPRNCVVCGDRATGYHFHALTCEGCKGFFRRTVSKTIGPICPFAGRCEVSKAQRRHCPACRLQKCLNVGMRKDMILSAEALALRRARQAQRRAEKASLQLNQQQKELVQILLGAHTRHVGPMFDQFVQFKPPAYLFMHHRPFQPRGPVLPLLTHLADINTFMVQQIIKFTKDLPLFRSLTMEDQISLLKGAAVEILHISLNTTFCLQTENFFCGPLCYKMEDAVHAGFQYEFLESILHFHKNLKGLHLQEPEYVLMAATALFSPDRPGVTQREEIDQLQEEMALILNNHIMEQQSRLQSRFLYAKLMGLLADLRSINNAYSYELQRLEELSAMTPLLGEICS
How it was run: (§1)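 GAL4-DBD fused to mouse CAR LBD (residues 118-358), wild-type or point mutant, cotransfected with UASx4-tk-luc reporter and pCMVβ into HEK293 cells. Cells were exposed to final 1 µM, 2 µM or 10 µM test chemical, or 0.1% v/v DMSO, for 24 h after transfection. Luciferase was normalized to β-galactosidase and set against empty GAL4 vector (=1.0). Mean ± standard deviation, three independent experiments.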

[2] = molecular target: T1, Nuclear receptor subfamily 1 group I member 3 (Mus musculus, UniProt O35627, H213A); assay: Effect on nuclear co-repressor receptor binding to mouse CAR H213A mutant […] at 10 uM by yeast two-hybrid assay; assay type: cell-based; settings: read-out: Activity
T1 sequence (O35627 whole entry H213A, the tested form may be a part): as the sequence (O35627 whole entry F171L, the tested form may be a part) above, with L171F, H213A counted along it
How it was run: (§2)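 Yeast two-hybrid: yeast expressing wild-type or mutant mouse CAR LBD plus SRC-1 or NCoR, selected on SD medium lacking Leu and Trp. Pooled colonies treated with DMSO or test chemical for 3.5 h. β-Galactosidase normalized to cell density. SRC-1 reference: wild-type + DMSO = 100. NCoR reference: 10 µM androstenol = 100. Mean ± SD, two independent determinations, each in triplicate.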

[3] = molecular target: T2, Nuclear receptor subfamily 1 group I member 3 (Mus musculus, UniProt O35627, Y336A); assay: Enhancement of steroid receptor coactivator 1 binding to mouse CAR Y336A mutant […] at 10 uM by yeast two-hybrid assay; assay type: cell-based; how it was run: as §2
T2 sequence (O35627 whole entry Y336A): as the sequence (O35627 whole entry F171L, the tested form may be a part) above, with L171F, Y336A counted along it

[4] = molecular target: T3, Nuclear receptor subfamily 1 group I member 3 (Mus musculus, UniProt O35627, L212A); assay: Activation of mouse CAR L212A mutant expressed in HEK293 cells at 1 uM by mammalian one-hybrid assay; assay type: cell-based; settings: hek293, 1 µM
T3 sequence (O35627 whole entry L212A, the tested form may be a part): as the sequence (O35627 whole entry F171L, the tested form may be a part) above, with L171F, L212A counted along it
How it was run: (§3)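 GAL4 DBD fused to mouse CAR LBD (residues 118-358), wild type or point mutant, cotransfected with UASx4-tk-luc reporter and pCMVβ into HEK293 cells. Cells cultured with DMSO (0.1% v/v) or compound (final 1, 2 or 10 µM). Lysed 24 h post-transfection. Luciferase normalized to β-galactosidase, expressed relative to empty GAL4 vector (=1.0). Mean ± SD, three independent experiments.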

[5] = molecular target: T4, Nuclear receptor subfamily 1 group I member 3 (Mus musculus, UniProt O35627, I252L); assay: Activation of mouse CAR I252L mutant expressed in HEK293 cells at 1 uM by mammalian one-hybrid assay; assay type: cell-based; settings: hek293, 1 µM; how it was run: as §3
T4 sequence (O35627 whole entry I252L): as the sequence (O35627 whole entry F171L, the tested form may be a part) above, with L171F, I252L counted along it

[6] = molecular target: T5, Nuclear receptor subfamily 1 group I member 3 (Mus musculus, UniProt O35627, L353A); assay: Decrease in mouse CAR L353A mutant activation expressed in HEK293 cells at 1 uM by mammalian one-hybrid assay; assay type: cell-based; settings: read-out: Activity; how it was run: as §3
T5 sequence (O35627 whole entry L353A): as the sequence (O35627 whole entry F171L, the tested form may be a part) above, with L171F, L353A counted along it

[7] = molecular target: T3, Nuclear receptor subfamily 1 group I member 3; assay: Effect on nuclear co-repressor receptor binding to mouse CAR L212A mutant […] at 1 uM by yeast two-hybrid assay; assay type: cell-based; settings: read-out: Activity
How it was run: (§4)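 Yeast expressing wild-type or mutant mouse CAR LBD plus NCoR, selected on SD plates lacking leucine and tryptophan. Pooled colonies treated with DMSO or compound for 3.5 h. β-Galactosidase activity normalized to cell density. Reference is 10 µM androstenol (=100). Mean ± SD of two independent determinations, each in triplicate.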

[8] = molecular target: T1, Nuclear receptor subfamily 1 group I member 3; assay: Effect on nuclear co-repressor receptor binding to mouse CAR H213A mutant […] at 1 uM by yeast two-hybrid assay; assay type: cell-based; settings: read-out: Activity; how it was run: as §4
[9] = molecular target: T3, Nuclear receptor subfamily 1 group I member 3; assay: Effect on steroid receptor co-activator 1 binding to mouse CAR L212A mutant […] at 1 uM by yeast two-hybrid assay; assay type: cell-based; settings: read-out: Activity
How it was run: as §4, with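 “SRC-1,” for “NCoR,”, “wild-type CAR + SRC-1 with DMSO” for “10 µM androstenol”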

[10] = molecular target: T6, Nuclear receptor subfamily 1 group I member 3 (Mus musculus, UniProt O35627, S251L); assay: Effect on steroid receptor co-activator 1 binding to mouse CAR S251L mutant […] at 1 uM by yeast two-hybrid assay; assay type: cell-based; settings: read-out: Activity
T6 sequence (O35627 whole entry S251L, the tested form may be a part): as the sequence (O35627 whole entry F171L, the tested form may be a part) above, with L171F, S251L counted along it
How it was run: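 Yeast two-hybrid assay. Yeast co-expressing wild-type or mutant mouse CAR LBD and the SRC-1 partner were selected on SD plates lacking leucine and tryptophan. Random colonies were pooled and amplified, then treated with DMSO or test chemical for 3.5 h. β-galactosidase activity was normalized to cell density and set relative to wild-type mCAR + SRC-1 with DMSO (=100). Mean ± standard deviation of two determinations, each in triplicate.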

[11] = molecular target: T4, Nuclear receptor subfamily 1 group I member 3; assay: Effect on nuclear co-repressor receptor binding to mouse CAR I252L mutant […] at 1 uM by yeast two-hybrid assay; assay type: cell-based; settings: read-out: Activity; how it was run: as §4
[12] = molecular target: T2, Nuclear receptor subfamily 1 group I member 3; assay: Decrease in steroid receptor coactivator 1 binding to mouse CAR Y336A mutant […] at 1 uM by yeast two-hybrid assay; assay type: cell-based; settings: read-out: Activity
How it was run: as §4, with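 “SRC-1,” for “NCoR,”, “wild-type CAR + SRC-1 with DMSO” for “10 µM androstenol”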

[13] = molecular target: Nuclear receptor subfamily 1 group I member 3 (Mus musculus, UniProt O35627, T350A); assay: Decrease in steroid receptor coactivator 1 binding to mouse CAR T350A mutant […] at 1 uM by yeast two-hybrid assay; assay type: cell-based; settings: read-out: Activity
Chain of Nuclear receptor subfamily 1 group I member 3 (Mus musculus, UniProt O35627, T350A) (O35627 whole entry T350A): as the sequence (O35627 whole entry F171L, the tested form may be a part) above, with L171F, T350A counted along it
How it was run: as §4, with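 “SRC-1,” for “NCoR,”, “wild-type CAR + SRC-1 with DMSO” for “10 µM androstenol”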

[14] = molecular target: T5, Nuclear receptor subfamily 1 group I member 3; assay: Decrease in steroid receptor coactivator 1 binding to mouse CAR L353A mutant […] at 1 uM by yeast two-hybrid assay; assay type: cell-based; settings: read-out: Activity
How it was run: as §4, with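 “SRC-1,” for “NCoR,”, “wild-type CAR + SRC-1 with DMSO” for “10 µM androstenol”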

[15] = molecular target: T3, Nuclear receptor subfamily 1 group I member 3; assay: Decrease in mouse CAR L212A mutant activation expressed in HEK293 cells at 10 uM by mammalian one-hybrid assay; assay type: cell-based; settings: read-out: Activity; how it was run: as §3
[16] = molecular target: T6, Nuclear receptor subfamily 1 group I member 3; assay: Activation of mouse CAR S251L mutant expressed in HEK293 cells at 10 uM by mammalian one-hybrid assay; assay type: cell-based; settings: hek293, 10 µM; how it was run: as §3
[17] = molecular target: T4, Nuclear receptor subfamily 1 group I member 3; settings: HEK293, mouse
[18] = molecular target: T2, Nuclear receptor subfamily 1 group I member 3; settings: HEK293, mouse
[19] = molecular target: T3, Nuclear receptor subfamily 1 group I member 3; assay: Activation of mouse CAR L212A mutant expressed in HEK293 cells at 2 uM by mammalian one-hybrid assay; assay type: cell-based; settings: hek293, 2 µM; how it was run: as §1
[20] = molecular target: T7, Nuclear receptor subfamily 1 group I member 3 (Mus musculus, UniProt O35627, L253F); assay: Decrease in mouse CAR L253F mutant activation expressed in HEK293 cells at 2 uM by mammalian one-hybrid assay; assay type: cell-based; settings: read-out: Activity; how it was run: as §1
T7 sequence (O35627 whole entry L253F): as the sequence (O35627 whole entry F171L, the tested form may be a part) above, with L171F, L253F counted along it

[21] = molecular target: T7, Nuclear receptor subfamily 1 group I member 3; assay: Decrease in nuclear co-repressor receptor binding to mouse CAR L253F mutant […] at 2 uM by yeast two-hybrid assay; assay type: cell-based; settings: read-out: Activity; how it was run: as §2
[22] = molecular target: T5, Nuclear receptor subfamily 1 group I member 3; assay: Decrease in nuclear co-repressor receptor binding to mouse CAR L353A mutant […] at 2 uM by yeast two-hybrid assay; assay type: cell-based; settings: read-out: Activity; how it was run: as §2
[23] = molecular target: T5, Nuclear receptor subfamily 1 group I member 3; assay: Effect on steroid receptor coactivator 1 binding to mouse CAR L353A mutant […] at 2 uM by yeast two-hybrid assay; assay type: cell-based; settings: read-out: Activity; how it was run: as §2

activity at 10 µM [1]: < 50%
SMILES: COc1ccc(C(=O)CCCc2ccccc2)cc1

activity at 10 µM [2]: < 50%
Activity [3]: > 150%
SMILES: COc1ccccc1CC(CC(=O)Cc1ccccc1)OC (stereo not drawn)

SMILES: Clc1cnc(Oc2ccc(Oc3ncc(Cl)cc3Cl)cc2)c(Cl)c1
Activity [4]: < 50%
Activity [5]: < 50%
inhibition at 1 µM [6]: 50%
activity at 1 µM [7]: < 50%
activity at 1 µM [8]: < 50%
activity at 1 µM [9]: < 50%
activity at 1 µM [10]: < 50%
activity at 1 µM [11]: < 50%
inhibition at 1 µM [12]: ≥ 50%
inhibition at 1 µM [13]: ≥ 50%
inhibition at 1 µM [14]: ≥ 50%

SMILES: C[C@]12CC[C@@H](O)C[C@@H]1CC[C@@H]1[C@@H]2CC[C@]2(C)C=CC[C@@H]12 [ANDROSTENOL]
inhibition at 10 µM [15]: 50%
Activity [16]: < 50%
activity at 10 µM [17]: < 50%
activity at 10 µM [18]: < 50%

Activity [19]: < 50%
inhibition at 2 µM [20]: 50%
inhibition at 2 µM [21]: ≥ 50%
inhibition at 2 µM [22]: ≥ 50%
activity at 2 µM [23]: < 50%
SMILES: Clc1ccccc1C(c1ccccc1)(c1ccccc1)n1ccnc1 [CLOTRIMAZOLE]
